# Bioassay records from PubChem.
# HDAC3 inhib = HDAC3 deacetylase inhibitors, primary screen, biochemical, fluorescence, cell-free homogeneous; Histone deacetylase 3 (Homo sapiens), O15379; recombinant HDAC3, fluorogenic peptide/trypsin coupled; inhibition, % at 8.3 µM; 320,000 compounds, 0.15% hits; AID 2718, 2010; in the data active means inhibition above about 26%, passing the limit was not always enough; inconclusive means no clear call, values can overlap the other calls
# Target sequence (O15379 whole entry, looked up): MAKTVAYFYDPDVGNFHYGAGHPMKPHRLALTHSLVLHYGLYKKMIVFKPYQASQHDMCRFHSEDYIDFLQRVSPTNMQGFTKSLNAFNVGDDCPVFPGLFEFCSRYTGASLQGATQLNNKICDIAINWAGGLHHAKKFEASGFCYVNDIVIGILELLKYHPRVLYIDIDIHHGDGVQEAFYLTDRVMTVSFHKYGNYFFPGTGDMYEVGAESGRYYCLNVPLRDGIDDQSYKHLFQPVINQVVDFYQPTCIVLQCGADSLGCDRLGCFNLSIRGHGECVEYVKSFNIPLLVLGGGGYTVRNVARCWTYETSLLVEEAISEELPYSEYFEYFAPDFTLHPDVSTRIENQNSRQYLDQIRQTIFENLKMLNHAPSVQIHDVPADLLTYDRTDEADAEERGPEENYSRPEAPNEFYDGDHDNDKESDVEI
# CaV13 ICDI inh = Primary screen for inhibitors of IQ motif and Ca2+-dependent inactivation inhibitor domain binding in CACNA1D, Förster resonance energy transfer in living cells, … | HEK cells, CFP/YFP FRET ICDI-IQ, plate reader, 10 min; percent FRET-ratio fall versus neutral wells | inhibition, % at 12.3 µM | 340,000 compounds, 0.098% hits;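 active means mean replicate inhibition of at least 30% and at least 1% of replicates passing that level; inconclusive means only one of the two criteria is met; inactive means neither criterion is met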;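 further: 0% = median of the neutral control wells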
# LANA-H2B inh = blockers of LANA interaction with H2A/H2B – biochemical, FP readout, HTS, primary screen | cell-free LANA-H2A/H2B peptide, fluorescence polarization | inhibition, % (no concentration beside the values) | 320,000 compounds, 0.6% hits | AID 2629, 2010; in the data active means inhibition mostly above about 10%, no sharp cut-off; inactive means mostly below about 6.7%
# Runt-CBFb FRET = inhibitors of RUNX1 Runt–CBFb binding, primary screen, biochemical, FRET, Cerulean-Runt, Venus-CBFb, uHTS; Cerulean-Runt/Venus-CBFb FRET ratio 530/480, 1 h; inhibition, % at 20 µM; 220,000 compounds, 0.46% hits;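 active means inhibition over about 50% at 20 µM in the single-dose screen, limit read from the data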;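 further: 0% = DMSO wells and 100% = excess unlabeled CBFb competitor control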
#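 Measured by: fluorescence energy transfer, 422 nm excitation, 530/480 nm emission; test system: Cerulean-tagged RUNX1 Runt domain (FRET donor) fusion protein; buffer or medium: Tris pH 7.5 buffer with BSA; compound: one dose, 20 µM compound, 1% DMSO; times: two 1 h room-temperature incubations shielded from light; benchmarks: unlabeled CBFb 5 µM, positive control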
# Runt-SMMHC FRET = inhibitors of RUNX1 Runt–CBFb-SMMHC binding, primary screen, biochemical, FRET, Cerulean-Runt, Venus-CBFb-SMMHC, uHTS; inhibition, % at 20 µM; Cerulean-Runt/Venus-CBFb-SMMHC FRET ratio 530/480, 1 h; 220,000 compounds, 0.74% hits; Runt-related transcription factor 1 (Homo sapiens) + Core-binding factor subunit beta …;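 active means mean inhibition across duplicate retests at 20 µM reaching about 50%, limit read from the data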;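 further: 0% = DMSO wells and 100% = wells with excess untagged CBFb-SMMHC; inhibitors lower the FRET ratio by blocking Runt binding to CBFb-SMMHC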
# RanGTP-Imp inh = inhibitors of RanGTP-importin-beta interaction, primary screen, biochemical, FRET, CFP-Ran, YFP-importin-beta, homogeneous; cell-free CFP-Ran/YFP-importin-beta FRET ratio; inhibition, % (test concentration not listed); 300,000 compounds, 1.1% hits; AID 2216, 2009;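 active means more than half of the replicate wells show a fall in the fluorescence ratio signal beyond about 16%, limit read from the data, passing the limit was not always enough; inconclusive means exactly half of the replicate wells pass the set limit; inactive means fewer than half of replicates pass the limit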;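 further: 0% = DMSO wells and 100% = Ran loaded with GDP instead of GTP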
# RUNX1 CBFb TR = inhibitors of RUNX1 Runt–CBFb binding, biochemical, TR-FRET; shares compounds with Runt-CBFb FRET; TR-FRET RUNX1 Runt domain-CBFb binding; inhibition, % at 20 µM; 480 compounds, 20% hits; in the data active means inhibition above about 40%
# The depositor's hits bear a star; u = inconclusive; x = no result shown. The list is not random: actives were taken first. Their share in the collection is about 1.9%.
SMILES,HDAC3 inhib,CaV13 ICDI inh,LANA-H2B inh,Runt-CBFb FRET,Runt-SMMHC FRET,RanGTP-Imp inh,RUNX1 CBFb TR
CCc1nc(N[C@@H](CC(C)C)C(=O)O)c2oc3ccccc3c2n1,0,-6,-5,-1,1,-2,x
C=CS(=O)(=O)c1sc(Cl)c(N2CCOCC2)c1[N+](=O)[O-],x,-4,x,12,0,3,x
Cn1ccnc1Sc1nc2ccccc2nc1NS(=O)(=O)c1ccccc1,3,-6,1,61*,73*,u,54*
COc1ccccc1C(=O)N1CCN(Cc2ccc3c(c2)OCO3)CC1,-5,-4,-3,1,9,u,x
O=C1CCCc2[nH]c(-c3ccccc3)nc21,0,-4,-1,6,-7,4,x
CC(C)S(=O)(=O)C1=NSC2=NC(=O)/C(=C\c3ccc(-c4cccc(C(=O)O)c4)o3)C(=N)N21,x,-23,x,60*,66,x,21
COc1ccc(/C=C/C2=Nc3ccccc3NC(C)(C)C2)cc1OC,9,-3,3,-4,-5,0,x
COc1ccc(Cn2c3nc4ccccc4nc3c3c(=O)n(Cc4ccco4)c(C)nc32)cc1,x,x,x,52*,48,x,-29
CCCNS(=O)(=O)c1ccc(OCC(=O)Nc2ccc3c(c2)OCCO3)cc1,10,-5,7,1,-2,4,x
CC(C)Cc1csc(NC(=O)c2ccccc2Cl)c1C(=O)O,-81,-6,4,105*,-9,-4,3
O=C(O)CN1C(=O)/C(=C\c2ccc(OC(=O)c3ccco3)cc2)SC1=S,u,-7,-11,x,x,-1,x
CC(C)Oc1ccc(S(=O)(=O)N2CCCCC2)cc1NC(=O)CC1OC(=O)c2ccccc21 (stereo not given),-2,-2,-7,x,x,2,x
C/C(=N/NC(=O)c1cc(O)c(O)c(O)c1)c1ccc([N+](=O)[O-])cc1,x,-4,x,54*,50,9,67*
FC(F)(F)c1nnc(-c2ccccc2)nc1Oc1ccccc1,7,-6,-5,0,-3,6,x
COc1ccccc1CCC(=O)OCC(=O)N1c2ccccc2NC(=O)C1(C)C,-1,-5,x,x,x,x,x
COc1ccc(C2CC(=O)N3CN(c4ccc(C)c(Cl)c4)CSC3=C2C#N)cc1OC (stereo not given),43*,-4,-4,59*,100*,-1,-24
O=C(c1cccc(Oc2ccc([N+](=O)[O-])cc2)c1)N1CCOCC1,5,-4,8,x,x,3,x
O=C1/C(=C/c2ccncc2)SC(=S)N1Nc1ccccc1,16,-5,-2,50*,28,9,50*
COCCn1cnc2c1c(=O)n(Cc1cc(C(C)=O)ccc1OC)c(=O)n2Cc1ccccc1,4,-5,-2,x,x,4,x
Cc1ccc(C(=S)N2CCN(Cc3ccccc3)CC2)cc1,-9,-5,-4,52*,38,1,42*
COc1ccc(S(=O)(=O)N(C(C)=O)c2ccc3oc(=O)sc3c2)cc1,-4,-4,-3,67*,58*,0,16
COc1ccc(CCNC(=O)C2CCN(S(=O)(=O)c3cccc4nsnc34)CC2)cc1OC,2,x,0,81*,-2,5,-6
O=S(=O)(c1cccc2nsnc12)N1CCNCC1,-6,-4,-3,x,x,-1,x
CNc1c([N+](=O)[O-])cnn1-c1ccc(C)cc1,-12,-5,2,-3,2,-1,x
CC(C)C[C@@H](CN1CCC[C@@H]1CN1C(=O)C(=O)NC[C@@H]1Cc1ccccc1)N1C[C@H](Cc2ccc(O)cc2)N(CC2CCCCCC2)C(=O)C1=O,x,-8,x,x,x,x,x
SMILES,HDAC3 inhib,CaV13 ICDI inh,LANA-H2B inh,Runt-CBFb FRET,Runt-SMMHC FRET,RanGTP-Imp inh,RUNX1 CBFb TR
Cn1ncc2nc[nH]c(=O)c21,3,-4,-5,0,4,2,x
COc1cccc(CNC(=O)c2ccccc2C(=O)NC(C)(C)C(=O)NCc2cccc(OC)c2)c1,4,-6,0,x,x,0,x
COc1ccc(C2c3ccc(O)cc3Oc3ncn4nc(-c5ccccn5)nc4c32)cc1 (stereo not given),-4,54*,-1,53*,x,u,-4
O=C(O)CN1C(=O)/C(=C/c2ccc(SCc3ccccc3)o2)SC1=S,x,-118,x,70*,32,x,4
Cc1ncc(CO)c(/C=N/NC(=O)c2cc(O)c(O)c(O)c2)c1O,x,x,x,57*,51*,8,66*
Cc1ccc(NC(=S)N(CCN(C)C)Cc2cccs2)c(C)c1,5,-8,-2,54*,43,-1,23
COC(=O)[C@H](Cc1ccccc1)NC(=O)NC(C)CCc1ccccc1 (stereo not given in full),-5,-1,3,x,x,-1,x
O=c1c2ccccc2sn1-c1nccs1,x,-12,x,50*,80*,8,-8
Cc1nc2ccccc2c(=O)n1Cc1ccco1,1,-3,4,1,-3,-9,x
O=C(COc1ccccc1)NNc1c2ccccc2nc2ccccc12,0,x,0,58*,81*,5,-1
CCOC(=O)c1c(NC(C)=O)sc2c1CCC(C=O)=C2Sc1ccccc1,-3,-10,1,53*,32,1,-19
O=c1oc2c(-c3cccc(F)c3)cc(O)cc2s1,7,-3,1,58*,9,-1,23
COc1cccc2cc(C(=O)N3CCN(C45CC6CC(CC(C6)C4)C5)CC3)c(=O)oc12,4,x,2,60*,90,53*,-4
Cc1cc(C)nc(SCNC(=O)c2ccccc2)n1,-1,-8,-3,69*,18,-6,-14
CS(=O)(=O)c1sc2nc(-c3cccs3)cc(-c3ccccc3)c2c1N,8,-6,-3,54*,85*,-2,17
N#C/C(=C\c1c(N2CCCCCC2)nc2ccccn2c1=O)C(=O)NCc1ccco1,-2,-20,7,75*,-3,6,22
Cc1c(Cc2ccccc2)c(=O)oc2cc(O)ccc12,-314,-5,6,66*,128*,4,-5
CC(C)NC(=O)c1cc(C2CCCCN2C(=O)OCCF)on1 (stereo not given),x,-16,x,x,x,x,x
COc1cccc(C(c2c(N)[nH]c(=S)[nH]c2=O)c2c(N)[nH]c(=S)[nH]c2=O)c1,3,-20,2,51*,19,1,56*
